Screens (PubChem BioAssay)
MC4R antagonist – MC4R antagonists of cAMP signaling, primary screen, cell-based, TR-FRET, antagonist arm of biased-ligand search. MC4R-expressing cells, MTII-stimulated cAMP, LANCE TR-FRET. 360,000 tested, 0.48% active. inhibition, % at 6.5 µM;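 active = inhibition above its plate's cutoff, the mean of tested wells on that plate plus 3 SD, cut at about 29% in these data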
Target sequence (P32245 whole entry, looked up): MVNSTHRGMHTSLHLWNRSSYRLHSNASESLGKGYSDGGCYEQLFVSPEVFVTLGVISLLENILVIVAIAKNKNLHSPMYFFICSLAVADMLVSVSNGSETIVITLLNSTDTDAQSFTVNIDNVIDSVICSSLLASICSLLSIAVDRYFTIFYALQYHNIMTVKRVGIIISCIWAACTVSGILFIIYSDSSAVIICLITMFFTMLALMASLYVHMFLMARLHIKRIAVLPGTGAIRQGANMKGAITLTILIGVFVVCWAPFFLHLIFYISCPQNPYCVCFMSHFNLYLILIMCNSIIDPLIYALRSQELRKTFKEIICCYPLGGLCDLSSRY
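Assay system: human MC4R-expressing U2OS cells; reagent: Melanotan II stimulation of cells; dosing: 6.5 µM single dose; timing: compound 30 min, challenge 1 h, detection 1 h; signal: TR-FRET cAMP assay; replicates: one well per compound, no replicates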
TLR9-MyD88 block – inhibitors of TLR9-MyD88 association in cells, primary screen, cell-based, CHO, BLA complementation, fluorescence; Toll-like receptor 9 (Homo sapiens) + Myeloid differentiation primary response protein …; CCF4 FRET ratio; inhibition, % at 4.98 µM; 340,000 tested, 0.21% active; AID 504734, 2011;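 active = inhibition above the mean over all tested compounds plus 3 SD, cut at about 21% in these data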
beta cell repl – inducers of MIN6 beta-cell proliferation, primary screen, ATP luminescence, uHTS | proliferation, % at 10 µM | 330,000 tested, 0.29% active | MIN6 cells proliferation, ATPlite luminescence, 48 h; cells starved in 0.2% serum; 100% = growth in 10% serum;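 active = compounds whose signal lies at least 3.5 SD above the mean of all wells on their plate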
NOD2-RIPK2 inh – NOD2-RIPK2 binding disruptors in cells, primary screen, fluorescence, CHO cells, BLA complementation | Receptor-interacting serine/threonine-protein kinase 2 (Homo sapiens), O43353 | CCF4 ratio | inhibition, % at 4.98 µM | 360,000 tested, 0.38% active | AID 624267, 2012; in the data active = inhibition above about 21%
MC4R ag barr – MC4R agonists recruiting beta-arrestin, primary screen, cell-based, luminescence, agonist arm of biased-ligand search. Melanocortin receptor 4 (Homo sapiens), P32245. U2OS MC4R beta-arrestin complementation; percent of melanotan II response, DMSO zero. activation, % at 8.9 µM. 360,000 tested, 0.98% active. AID 540308, 2011;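 active = activation above a per-plate cutoff, the mean activation of sample wells on that plate plus 3 SD, cut at about 8% in these data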
TLR4-MyD88 BLA – inhibitors of TLR4-MyD88 association in cells, primary screen, cell-based, HeLa CL3-4, BLA complementation, FRET ratio; inhibition, % at 8.4 µM; Toll-like receptor 4 (Homo sapiens) + Myeloid differentiation primary response protein …; HeLa CL3-4 TLR4/MyD88 BLA complementation; 200,000 tested, 0.18% active; in the data active = inhibition above about 25%
MC4R barr conf – MC4R beta-arrestin agonists, retest, confirmation, cell-based, luminescence, U2OS. 2,400 tested, 31% active. shares compounds with MC4R ag barr. U2OS MC4R beta-arrestin recruitment; scaled DMSO 0%, Melanotan II 100%. activation, % at 8.9 µM;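 active = mean activation across replicates above the hit cutoff set in the earlier primary screen, cut at about 8% in these data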
MOR-DOR barr ag – agonists of MOR-DOR heterodimerization, counter-screen for MC4R biased agonist project, cell-based, luminescence. shares compounds with MC4R ag barr. U2OS PathHunter beta-arrestin, beta-gal luminescence; percent of deltorphin B response, DMSO zero. activation, % at 9.2 µM. 2,400 tested, 5.8% active;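 active = mean activation across replicates exceeds the hit threshold derived in the earlier primary screen, cut at about 18% in these data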
Each line names hits and unclear results; the compound was inactive in the other large screens (follow-up assays come after a bar, where shown). Compounds with a hit are over-represented: about 2.1% of the library has one in this group of screens.

Cc1ccc(NC(=O)COC(=O)c2ccccc2Nc2ccccc2)cc1	MC4R ag barr 13 | MC4R barr conf inactive | MOR-DOR barr ag inactive
C/C(=N\Nc1ccc(C#N)cc1[N+](=O)[O-])c1ccc(O)cc1	MC4R ag barr 10 (no result: TLR4-MyD88 BLA) | MC4R barr conf inactive | MOR-DOR barr ag inactive
CC1(C(=O)Nc2ccc3c(c2)OCCO3)CN(S(C)(=O)=O)CC(=O)N1CCCN1CCOCC1 (configuration not stated)	none (no result: MC4R antagonist, TLR9-MyD88 block, beta cell repl, MC4R ag barr, TLR4-MyD88 BLA)
CCN(CC)c1ccc2c(C)cc(=O)oc2c1	none (no result: TLR4-MyD88 BLA)
Clc1cccc(CN2CCc3c([nH]c4ccccc34)C2)c1	none (no result: TLR4-MyD88 BLA)
CCc1c(C)[nH]c(C(=O)OCc2ccccc2)c1C	MC4R ag barr 10.2 (no result: beta cell repl) | MC4R barr conf inactive | MOR-DOR barr ag inactive
COc1ccc(-c2oc3ccc(-c4ccc5c(c4)OCO5)cc3c2C#CC2(O)CCCCC2)cc1	MC4R ag barr 15 (no result: TLR4-MyD88 BLA) | MC4R barr conf 17 | MOR-DOR barr ag inactive
O=C(NCc1ccco1)c1ccc(Cl)c(S(=O)(=O)N2CCCC2)c1	none (no result: TLR4-MyD88 BLA)
Cc1nnc(NC(=O)CSc2nc3ccccc3o2)s1	none
CCOc1ccc(CCNC(=O)COc2cc(=O)n(C)c3ccccc23)cc1OCC	none
COc1ccc(NC(=O)c2cc(C3CCCCN3C(=O)OCc3ccccc3)on2)c(C)c1 (configuration not stated)	none (no result: TLR9-MyD88 block, beta cell repl, TLR4-MyD88 BLA)
CCOC(=O)/C(=N\O)C1=NC(C)(C)Cc2ccccc21	none
COc1ccc(CNCCC(c2ccc(OC(C)C)cc2)c2ccccc2OC)cc1 (configuration not stated)	MC4R ag barr 12 (no result: TLR4-MyD88 BLA) | MC4R barr conf 11 | MOR-DOR barr ag 25
O=C(/C=C/c1ccc(OCCCF)cc1)NCc1ccc(Cl)cc1	MC4R ag barr 15.2 | MC4R barr conf inactive | MOR-DOR barr ag inactive
FC(F)(F)c1ccc(CSc2nccn2-c2ccccc2)cc1	none
Cc1cccc(Nc2nc(N)nc(CCl)n2)c1C	MC4R ag barr 24.9 (no result: TLR9-MyD88 block, TLR4-MyD88 BLA) | MC4R barr conf 22.8 | MOR-DOR barr ag 36.6
CC(=O)Nc1cc(-c2ccc(N)cc2)cn2c(-c3cccc(C(F)(F)F)c3)cnc12	MC4R ag barr 11 (no result: TLR9-MyD88 block, beta cell repl, TLR4-MyD88 BLA) | MC4R barr conf 12 | MOR-DOR barr ag inactive
O=C(NCCc1ccccc1)c1noc2c1CCc1ccccc1-2	MC4R ag barr 13 | MC4R barr conf inactive | MOR-DOR barr ag inactive
Cc1ccc(-c2nc(C=Nc3ccccc3)c(O)o2)cc1	none
Cc1ccc(C(=O)N/C(N)=N/c2nc3ccccc3o2)cc1	MC4R ag barr 16 | MC4R barr conf inactive | MOR-DOR barr ag inactive
O=C(CN1CCN(c2ccccc2F)CC1)NC(=O)NCc1ccccc1	none
CC(=O)Nc1cc(-c2ccc(F)cc2)cn2c(-c3ccc(F)c(Cl)c3)cnc12	MC4R ag barr 19 (no result: TLR9-MyD88 block, beta cell repl, TLR4-MyD88 BLA) | MC4R barr conf 18 | MOR-DOR barr ag inactive
CN(C1CCCCC1)S(=O)(=O)c1ccc(=S)[nH]c1	none (no result: TLR4-MyD88 BLA)
